The values that follow come from ChEMBL document CHEMBL2062401, “New pyrimido[5,4-e]pyrrolo[1,2-c]pyrimidines: synthesis, 2D-QSAR, anti-inflammatory, analgesic and ulcerogenicity studies” (Eur J Med Chem, 2012).

The structures appear in SMILES notation.

Series [1] relates to Rattus norvegicus. Kind of series: Antiinflammatory activity in Wistar albino rat assessed as inhibition of carrageenan-induced paw edema at 0.029 mmol/kg, po dosed 1 hr before carrageenan challenge measured 1 hr post carrageenan-induced inflammation. The class given is functional. The method, boiled down: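 Wistar albino rats of both sexes, 120–150 g, six per group, food withdrawn the day before. Given orally 0.029 mmol/kg in saline with a few drops of Tween 80, by stomach tube, 1 h before subplantar s.c. carrageenan (0.1 ml of 1%) into the right hind paw. Paw thickness measured at 1, 2, 3 and 4 h against baseline. % inhibition = 100 × (1 − Vt/Vc).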

Series [2] deals with Rattus norvegicus. The experiment in a line: Gastrointestinal toxicity in Wistar albino rat assessed as incidence of stomach ulceration at 0.029 mmol/kg, po. The class given is organism-based. Conditions: in vivo. The method, boiled down: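 Rats given single oral dose suspended in saline with few drops Tween 80 (groups of 6); killed under deep ether anaesthesia 5 h after treatment; stomach opened along greater curvature and examined for lesions or bleeding; ulceration expressed as number of rats affected per group.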

The test system of series [3] is Mus musculus. The experiment in a line: Analgesic activity in Swiss albino mouse assessed as inhibition of acetic acid-induced writhing at 0.029 mmol/kg. po dosed 1 hr before acetic acid challenge and measured during 30 mins post acetic acid challenge. The class given is functional. A digest of the protocol: (§1)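 Swiss albino mice of either sex, 18–22 g, six per group. Oral suspension at 0.029 mmol/kg given 1 h before 0.3 ml of 1% acetic acid i.p. Contractions counted for 30 min, starting 5 min after injection. % protection = (n − n')/n × 100 against control writhing. Potency% = % inhibition of test / % inhibition of indomethacin × 100. Mean ± SEM, ANOVA with post hoc test.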

Series [4] has as its system Mus musculus. The experiment in a line: Analgesic activity in Swiss albino mouse assessed as inhibition of acetic acid-induced writhing at 0.029 mmol/kg. po dosed 1 hr before acetic acid challenge and measured during 30 mins post acetic acid challenge relative to indomethacin. Format: functional. Conditions: read-out: INH. A digest of the protocol: as §1
Series [5] in a line: Lipophilicity, log P of the compound. The class given is physicochemical. Conditions: octanol/water.
Series [6] deals with Rattus norvegicus. The experiment in a line: Antiinflammatory activity in Wistar albino rat assessed as inhibition of carrageenan-induced paw edema at 0.029 mmol/kg, po dosed 1 hr before carrageenan challenge measured 2 hrs post carrageenan-induced inflammation.
The subject of series [7] is Rattus norvegicus. The experiment in a line: Antiinflammatory activity in Wistar albino rat assessed as inhibition of carrageenan-induced paw edema at 0.029 mmol/kg, po dosed 1 hr before carrageenan challenge measured 3 hrs post carrageenan-induced inflammation.
The test system of series [8] is Rattus norvegicus. Kind of series: Antiinflammatory activity in Wistar albino rat assessed as inhibition of carrageenan-induced paw edema at 0.029 mmol/kg, po dosed 1 hr before carrageenan challenge measured 4 hrs post carrageenan-induced inflammation.

As to `Cc1cc(C)n(C(=O)c2nc3c(c(=O)[nH]2)C2CCCN2C(=O)N3c2ccccc2)n1` (stereo not drawn), the inhibition in vivo at 29 µmol/kg in the series with Rattus norvegicus [1] was 58%; in the series on Mus musculus [3], 62.1%; in the series on Rattus norvegicus [6] it was 57%; in the series with Rattus norvegicus [7], 65%; in the series with Rattus norvegicus [8] it was 67%. In the series with Rattus norvegicus [2], the Activity entry is reported as “Non-toxic”. Also, in the series with Mus musculus [4], the writhing inhibition relative to indomethacin (potency %) at 29 µmol/kg turned out to be 94%. For the same compound, the logP in series [5] is 1.46.
For `O=C(NN=C(c1ccccc1)c1ccccc1)c1nc2c(c(=O)[nH]1)C1CCCN1C(=O)N2c1ccccc1` (stereo not drawn), the inhibition in vivo at 29 µmol/kg in the series with Rattus norvegicus [1] was 44%; with Mus musculus [3], 81.9%; in the series with Rattus norvegicus [6], 51%; in the series on Rattus norvegicus [7], 51%; in the series with Rattus norvegicus [8], 53%. In the series on Rattus norvegicus [2], the Activity entry was “Non-toxic”. Further, the writhing inhibition relative to indomethacin (potency %) at 29 µmol/kg with Mus musculus [4] was determined as 124%. In series [5], this compound gave a log partition coefficient (logP) of 5.52.
On to `CCOC(=O)c1nc2c(c(=O)[nH]1)C1CCCN1C(=O)N2c1ccccc1` (stereo not drawn), for which the inhibition in vivo at 29 µmol/kg amounted to 71% in the series on Rattus norvegicus [1]; 29.4% in the series with Mus musculus [3]; 67% in the series on Rattus norvegicus [6]; 68% with Rattus norvegicus [7]; 66% in the series on Rattus norvegicus [8]. Besides, in the series with Rattus norvegicus [2], the Activity entry was “Non-toxic”. The writhing inhibition relative to indomethacin (potency %) at 29 µmol/kg in the series on Mus musculus [4] is 44.5%. The compound further came in with a logP in series [5] of 2.02.
Consider `CCO/C=N/NC(=O)c1nc2c(c(=O)[nH]1)C1CCCN1C(=O)N2c1ccccc1` (stereo not drawn), for which the inhibition in vivo at 29 µmol/kg with Rattus norvegicus [1] is 47%; in the series with Mus musculus [3], 24.9%; in the series on Rattus norvegicus [6], 55%; with Rattus norvegicus [7] it was 64%; in the series with Rattus norvegicus [8], 55%. Further, the Activity entry with Rattus norvegicus [2] is on record as “Non-toxic”. The writhing inhibition relative to indomethacin (potency %) at 29 µmol/kg with Mus musculus [4] amounted to 37.7%. Also, in series [5], the logP turned out to be 1.44.
On to `COc1ccc(/C=N/NC(=O)c2nc3c(c(=O)[nH]2)C2CCCN2C(=O)N3c2ccccc2)cc1` (stereo not drawn), for which the inhibition in vivo at 29 µmol/kg in the series with Rattus norvegicus [1] worked out at 51%; in the series on Mus musculus [3], 71.8%; with Rattus norvegicus [6], 21%; in the series with Rattus norvegicus [7] it was 44%; in the series with Rattus norvegicus [8] it was 47%. The Activity entry in the series on Rattus norvegicus [2] is recorded as “Non-toxic”. Besides, the writhing inhibition relative to indomethacin (potency %) at 29 µmol/kg in the series with Mus musculus [4] was 109%. The compound further displayed a logP in series [5] of 2.76.
As to `C/C(=N\NC(=O)c1nc2c(c(=O)[nH]1)C1CCCN1C(=O)N2c1ccccc1)c1ccc(Cl)cc1` (stereo not drawn), the inhibition in vivo at 29 µmol/kg with Rattus norvegicus [1] is 43%; with Mus musculus [3], 62.1%; in the series with Rattus norvegicus [6], 50%; in the series with Rattus norvegicus [7] it was 51%; with Rattus norvegicus [8], 57%. The Activity result in the series with Rattus norvegicus [2] is given as “Toxic”. Besides, in the series on Mus musculus [4], the writhing inhibition relative to indomethacin (potency %) at 29 µmol/kg amounted to 94%. The logP in series [5] is 3.29.
With `O=C1CC(O)=NN1C(=O)c1nc2c(c(=O)[nH]1)C1CCCN1C(=O)N2c1ccccc1` (stereo not drawn), the inhibition in vivo at 29 µmol/kg with Rattus norvegicus [1] amounted to 68%; in the series on Mus musculus [3] it was 61.9%; in the series with Rattus norvegicus [6] it was 44%; in the series on Rattus norvegicus [7] it was 49%; in the series with Rattus norvegicus [8], 65%. Moreover, the Activity result in the series with Rattus norvegicus [2] is given as “Non-toxic”. The writhing inhibition relative to indomethacin (potency %) at 29 µmol/kg in the series with Mus musculus [4] was 93.6%. Also, the logP in series [5] is 0.693.
Consider `CC(C)=NNC(=O)c1nc2c(c(=O)[nH]1)C1CCCN1C(=O)N2c1ccccc1` (stereo not drawn), for which the inhibition in vivo at 29 µmol/kg with Rattus norvegicus [1] is 26%; in the series with Mus musculus [3], 58.8%; in the series on Rattus norvegicus [6] it was 23%; in the series on Rattus norvegicus [7], 35%; in the series on Rattus norvegicus [8], 36%. Further, the Activity result with Rattus norvegicus [2] is on record as “Non-toxic”. The writhing inhibition relative to indomethacin (potency %) at 29 µmol/kg in the series with Mus musculus [4] came to 89%.
